The source made the active and inactive calls. The calls are words filed in the database; no cut-off is given here.
How the values were obtained:
[1] = Photostability of the compound assessed as compound remaining after 2 weeks by HPLC analysis; format: physicochemical; settings: 336 h
[2] = system: Lymphocyte; test: Induction of mAB-CD3-mediated IFN-gamma production in CGS-21680-treated C57/BL6 mouse lymphocytes at 0.5 uM after 24 hrs by ELISA; format: functional, cell-based
In short: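 C57/BL6 mouse splenic lymphocytes activated with 0.1 μg/mL anti-CD3 mAb, then immediately given 1, 10 or 100 nM CGS 21680 with or without antagonist at 0.5 μM. Supernatant IFN-gamma measured after 24 h by sandwich ELISA (paired mAb with standard), in pg/mL; triplicates, mean ± SEM.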

[3] = Partition coefficient, log K of the compound; format: physicochemical; settings: octanol/water
[4] = Octanol-water partition coefficient, log P of the compound by HPLC analysis; format: physicochemical
[5] = target: Adenosine receptor A2a (Mus musculus) (UniProt Q60613); test: Antagonist activity at adenosine A2A receptor in C57/BL6 mouse lymphocytes assessed as inhibition of CGS-21680-mediated cAMP accumulation after 15 mins by ELISA; format: functional, cell-based
Chain of Adenosine receptor A2a (Mus musculus) (Q60613 whole entry): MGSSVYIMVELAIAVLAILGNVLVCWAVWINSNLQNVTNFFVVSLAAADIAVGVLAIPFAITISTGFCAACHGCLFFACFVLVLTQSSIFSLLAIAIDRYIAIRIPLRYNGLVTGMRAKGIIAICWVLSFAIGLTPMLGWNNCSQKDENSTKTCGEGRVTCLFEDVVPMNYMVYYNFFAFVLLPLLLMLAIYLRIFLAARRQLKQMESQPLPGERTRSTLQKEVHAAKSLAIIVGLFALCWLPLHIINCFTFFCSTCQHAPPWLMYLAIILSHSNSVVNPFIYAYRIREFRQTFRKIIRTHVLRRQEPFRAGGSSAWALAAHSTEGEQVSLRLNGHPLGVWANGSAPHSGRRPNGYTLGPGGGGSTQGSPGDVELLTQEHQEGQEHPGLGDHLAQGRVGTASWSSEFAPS
In short: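 Splenic lymphocytes from C57/BL6 mice stimulated with 1 μM CGS 21680 (A2AR agonist), with or without antagonist over 0.1–10 μM; 15 min at 37 °C, stopped with 1 N HCl. Intracellular cAMP quantified by ELISA, expressed as pmol/million cells; triplicate samples, mean ± SEM.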

[6] = Photostability of the compound assessed as compound remaining measured within 24 hrs by HPLC analysis; format: physicochemical; settings: read-out: Stability
[7] = Half life in rat; format: ADME, organism-based; settings: in vivo
[8] = Photostability of the compound assessed as compound remaining measured within 7 days by HPLC analysis; format: physicochemical; settings: read-out: Stability
[9] = Half life in mouse at 20 mg/kg, ip by HPLC analysis; format: ADME, organism-based; parameters: dose 20 mg/kg, route intraperitoneal; settings: in vivo

Row | log K [3] | logP [4] | Compound | Activity [2] | other results
1 | 0.145 | 2.8 | CCn1c(=O)c2c(nc(/C=C/c3ccc(C(=O)OCCOCCOCCOCCOCCOCCOCCOCCOC)c(OC)c3)n2C)n(CC)c1=O | Active | Stability [1]: Stable
2 |  |  | CCn1c(=O)c2c(nc(/C=C/c3ccc(C(=O)OC)c(OC)c3)n2C)n(CC)c1=O |  | inhibition [5]: Active
3 | 0.162 | 2.98 | CCn1c(=O)c2c(nc(/C=C/c3ccc(OC)c(OC)c3)n2C)n(CC)c1=O [ISTRADEFYLLINE] | Active | remaining at 24 h [6]: 10%; half-life [7]: 2 h; remaining at 168 h [8]: > 50%
4 |  |  | Nc1nc(NCCc2ccc(O)cc2)nc2nc(-c3ccco3)nn12 [ZM-241385] |  | half-life [9]: < 1 h

Reference: ChEMBL document CHEMBL3091430, “Design and evaluation of xanthine based adenosine receptor antagonists: potential hypoxia targeted immunotherapies” (Bioorg Med Chem, 2013)
